In article PMC11406440 (Food and chemical toxicology : an international journal …, 2024):

Legend:
[1] = system: IgM response to SRBC; assay: Spleen IgM response to SRBC; format: in vivo, B6C3F1 mice; settings: 10 days
Method in brief: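 B6C3F1 mice, 5/group, dosed topically on dorsal surface of each ear (25 μl/ear) with acetone vehicle or test compound at 0.625, 1.25, 2.5% w/v once daily for 10 consecutive days. SRBC 7.5 × 10^7 i.v. given 4 days before CO2 euthanasia. Spleen cells plated at 1:30 and 1:120 in agar/DEAE-dextran with SRBC and guinea pig complement, 3 h at 37 °C. Plaques counted per 10^6 cells and per spleen. Mean ± SE.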

[2] = system: spleen; assay: Spleen gene expression; format: in vivo, B6C3F1 mice; settings: PFHxS dermal, 28 days
Method in brief: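 Spleens came from female B6C3F1 mice given acetone vehicle or test compound (1.25–5% w/v, 25 μl/ear, both ears) daily for 28 days and necropsied about 24 h after the last dose. Gene expression was measured by qPCR and expressed as mean fold change relative to vehicle, with 5 mice/group. Significance used one-way ANOVA with Dunnett's or Kruskal-Wallis with Dunn's post-test.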

[3] = system: B6C3F1 mice; assay: Serum chemistries after 28-day dermal exposure; format: in vivo; settings: 28 days
Method in brief: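 After 28 daily ear applications (25 μl/ear; acetone or 1.25, 2.5, 5% w/v), blood was taken by cardiac puncture about 24 h post-dose. Serum was separated by centrifugation and frozen at −20 °C, then run on a Catalyst DX chemistry analyzer for ALKP, BUN, glucose, cholesterol and ALT. There were 4–5 mice/group, with one-way ANOVA and Dunnett's post-test versus vehicle.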

[4] = system: spleen cells; assay: Spleen immune phenotyping by flow cytometry; format: in vivo, B6C3F1 mice; settings: 28 days; for Spleen B-cells frequency / Spleen B-cells number / Spleen CD4+ frequency / Spleen CD4+ number / Spleen CD8+ frequency / Spleen CD8+ number / Spleen CD11b + Ly6C+ frequency / Spleen CD11b + Ly6C+ number / Spleen CD11b + Ly6C- frequency / Spleen CD11b + Ly6C- number / Spleen CD11b+ frequency / Spleen CD11b+ number / Spleen CD86 B-cells / Spleen CD86 DCs / Spleen Cellularity / Spleen Dendritic Cells frequency / Spleen Dendritic Cells number / Spleen MHCII B-cells / Spleen MHCII DCs / Spleen NK frequency / Spleen NK number / Spleen Neutrophils frequency / Spleen Neutrophils number: mean ± SE
Method in brief: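 Female B6C3F1 mice (5/group) received 25 μl/ear of acetone vehicle or 1.25, 2.5 or 5% w/v test compound on the dorsal surface of each ear, once daily for 28 days. They were euthanized about 24 h later. Single-cell suspensions were made from both auricular dLNs, half a spleen or one ear pinna. Cells were Fc-blocked (anti-CD16/32), stained with surface antibody cocktails and acquired on an LSR II, with FMO gating controls.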

SMILES: O=S(=O)(O)C(F)(F)C(F)(F)C(F)(F)C(F)(F)C(F)(F)C(F)(F)F [PFHxS, Perfluorohexane sulfonic acid]
- Decrease in specific IgM activity against SRBC (PFC/10^6 cells) vs vehicle ([1]; 1.25% PFHxS dermal): 50.7%
- Decrease in total IgM activity against SRBC (PFC/spleen) vs vehicle ([1]; 1.25% PFHxS dermal): 57.9%
- Decrease in specific IgM activity against SRBC (PFC/10^6 cells) vs vehicle ([1]; 2.5% PFHxS dermal): 49.9%
- Decrease in total IgM activity against SRBC (PFC/spleen) vs vehicle ([1]; 2.5% PFHxS dermal): 60.3%
- Spleen Abcg1 gene expression [2]: increased
- Spleen Chac1 gene expression [2]: increased
- Spleen Crim1 gene expression [2]: increased
- Spleen Ctse gene expression [2]: decrease
- Spleen Fbxo38 gene expression [2]: increased
- Spleen Id1 gene expression [2]: increased
- Spleen Il-10 gene expression [2]: increased
- Spleen Tlr5 gene expression [2]: increased
- Spleen Tlr6 gene expression [2]: increased
- Spleen Tlr7 gene expression [2]: increased
- Spleen Tlr8 gene expression [2]: increased
- Serum ALT fold increase ([3]; 1.25% PFHxS dermal): 3.66 fold
- Serum ALKP fold increase ([3]; 2.5% PFHxS dermal): 2.11 fold
- Serum ALT fold increase ([3]; 2.5% PFHxS dermal): 2.9 fold
- Serum BUN change ([3]; 2.5 and 5% PFHxS dermal): decreased
- Serum cholesterol change ([3]; 2.5 and 5% PFHxS dermal): decreased
- Serum ALKP fold increase ([3]; 5% PFHxS dermal): 2.61 fold
- Serum ALKP increase ([3]; 5% PFHxS dermal): 161%
- Serum ALT fold increase ([3]; 5% PFHxS dermal): 4.6 fold
- Serum ALT increase ([3]; 5% PFHxS dermal): 360%
- Serum cholesterol decrease ([3]; 5% PFHxS dermal): 43%
- Serum glucose decrease ([3]; 5% PFHxS dermal): 58%
- Serum urea nitrogen (BUN) decrease ([3]; 5% PFHxS dermal): 34%
- Serum glucose change ([3]; all three PFHxS concentrations (1.25, 2.5, 5%)): decreased
- Spleen B-cells frequency ([4]; 1.25% PFHxS): 31.48 ± 0.59%
- Spleen B-cells number ([4]; 1.25% PFHxS): 2.50 ± 0.38 x 10^7
- Spleen CD4+ frequency ([4]; 1.25% PFHxS): 24.60 ± 0.70%
- Spleen CD4+ number ([4]; 1.25% PFHxS): 1.95 ± 0.30 x 10^7
- Spleen CD8+ frequency ([4]; 1.25% PFHxS): 15.12 ± 0.73%
- Spleen CD8+ number ([4]; 1.25% PFHxS): 11.70 ± 1.45 x 10^6
- Spleen CD11b + Ly6C+ frequency ([4]; 1.25% PFHxS): 1.11 ± 0.09%
- Spleen CD11b + Ly6C+ number ([4]; 1.25% PFHxS): 9.05 ± 1.59 x 10^5
- Spleen CD11b + Ly6C- frequency ([4]; 1.25% PFHxS): 2.63 ± 0.16 %
- Spleen CD11b + Ly6C- number ([4]; 1.25% PFHxS): 21.00 ± 3.46 x 10^5
- Spleen CD11b+ frequency ([4]; 1.25% PFHxS): 3.90 ± 0.21%
- Spleen CD11b+ number ([4]; 1.25% PFHxS): 3.13 ± 0.51 x 10^6
- Spleen CD86 B-cells ([4]; 1.25% PFHxS): 341.20 ± 16.00 MFI
- Spleen CD86 DCs ([4]; 1.25% PFHxS): 1733.80 ± 46.13 MFI
- Spleen Cellularity ([4]; 1.25% PFHxS): 7.91 ± 1.16 x 10^7
- Spleen Dendritic Cells frequency ([4]; 1.25% PFHxS): 3.33 ± 0.32%
- Spleen Dendritic Cells number ([4]; 1.25% PFHxS): 2.70 ± 0.48 x 10^6
- Spleen MHCII B-cells ([4]; 1.25% PFHxS): 1334.60 ± 89.70 MFI
- Spleen MHCII DCs ([4]; 1.25% PFHxS): 4141.40 ± 112.06 MFI
- Spleen NK frequency ([4]; 1.25% PFHxS): 2.52 ± 0.17%
- Spleen NK number ([4]; 1.25% PFHxS): 20.00 ± 3.26 x 10^5
- Spleen Neutrophils frequency ([4]; 1.25% PFHxS): 1.76 ± 0.14%
- Spleen Neutrophils number ([4]; 1.25% PFHxS): 14.00 ± 2.38 x 10^5
- Spleen eosinophils frequency and number ([4]; 1.25%, 2.5%, 5% PFHxS): decrease
- Spleen B-cells frequency ([4]; 2.5% PFHxS): 32.48 ± 0.37%
- Spleen B-cells number ([4]; 2.5% PFHxS): 1.62 ± 0.19 x 10^7
- Spleen CD4+ frequency ([4]; 2.5% PFHxS): 26.26 ± 0.79 %
- Spleen CD4+ number ([4]; 2.5% PFHxS): 1.30 ± 0.13 x 10^7
- Spleen CD8+ frequency ([4]; 2.5% PFHxS): 16.74 ± 0.56 %
- Spleen CD8+ number ([4]; 2.5% PFHxS): 8.25 ± 0.73 x 10^6
- Spleen CD11b + Ly6C+ frequency ([4]; 2.5% PFHxS): 0.72 ± 0.11 %
- Spleen CD11b + Ly6C+ number ([4]; 2.5% PFHxS): 3.77 ± 0.85 x 10^5
- Spleen CD11b + Ly6C- frequency ([4]; 2.5% PFHxS): 2.21 ± 0.13 %
- Spleen CD11b + Ly6C- number ([4]; 2.5% PFHxS): 11.20 ± 1.52 x 10^5
- Spleen CD11b+ frequency ([4]; 2.5% PFHxS): 3.07 ± 0.21 %
- Spleen CD11b+ number ([4]; 2.5% PFHxS): 1.56 ± 0.24 x 10^6
- Spleen CD86 B-cells ([4]; 2.5% PFHxS): 280.80 ± 10.49 MFI
- Spleen CD86 DCs ([4]; 2.5% PFHxS): 1677.40 ± 60.65 MFI
- Spleen Cellularity ([4]; 2.5% PFHxS): 4.99 ± 0.55 x 10^7
- Spleen Dendritic Cells frequency ([4]; 2.5% PFHxS): 3.36 ± 0.48%
- Spleen Dendritic Cells number ([4]; 2.5% PFHxS): 1.71 ± 0.33 x 10^6
- Spleen MHCII B-cells ([4]; 2.5% PFHxS): 1235.60 ± 111.64 MFI
- Spleen MHCII DCs ([4]; 2.5% PFHxS): 4003.00 ± 145.61 MFI
- Spleen NK frequency ([4]; 2.5% PFHxS): 2.19 ± 0.06 %
- Spleen NK number ([4]; 2.5% PFHxS): 10.90 ± 1.04 x 10^5
- Spleen Neutrophils frequency ([4]; 2.5% PFHxS): 1.69 ± 0.21%
- Spleen Neutrophils number ([4]; 2.5% PFHxS): 8.87 ± 2.15 x 10^5
- Spleen B-cells frequency ([4]; 5% PFHxS): 30.06 ± 0.55 %
- Spleen B-cells number ([4]; 5% PFHxS): 1.11 ± 0.15 x 10^7
- Spleen CD4+ frequency ([4]; 5% PFHxS): 26.90 ± 0.70 %
- Spleen CD4+ number ([4]; 5% PFHxS): 0.99 ± 0.12 x 10^7
- Spleen CD8+ frequency ([4]; 5% PFHxS): 18.12 ± 0.59 %
- Spleen CD8+ number ([4]; 5% PFHxS): 6.58 ± 0.73 x 10^6
- Spleen CD11b + Ly6C+ frequency ([4]; 5% PFHxS): 0.68 ± 0.13 %
- Spleen CD11b + Ly6C+ number ([4]; 5% PFHxS): 2.52 ± 0.56 x 10^5
- Spleen CD11b + Ly6C- frequency ([4]; 5% PFHxS): 1.69 ± 0.13 %
- Spleen CD11b + Ly6C- number ([4]; 5% PFHxS): 6.28 ± 0.91 x 10^5
- Spleen CD11b+ frequency ([4]; 5% PFHxS): 2.49 ± 0.24 %
- Spleen CD11b+ number ([4]; 5% PFHxS): 0.93 ± 0.15 x 10^6
- Spleen CD86 B-cells ([4]; 5% PFHxS): 302.60 ± 14.79 MFI
- Spleen CD86 DCs ([4]; 5% PFHxS): 1754.60 ± 67.69 MFI
- Spleen Cellularity ([4]; 5% PFHxS): 3.68 ± 0.45 x 10^7
- Spleen Dendritic Cells frequency ([4]; 5% PFHxS): 3.34 ± 0.31%
- Spleen Dendritic Cells number ([4]; 5% PFHxS): 1.26 ± 0.20 x 10^6
- Spleen MHCII B-cells ([4]; 5% PFHxS): 1093.20 ± 94.51 MFI
- Spleen MHCII DCs ([4]; 5% PFHxS): 3854.60 ± 88.79 MFI
- Spleen NK frequency ([4]; 5% PFHxS): 1.71 ± 0.17 %
- Spleen NK number ([4]; 5% PFHxS): 6.35 ± 0.96 x 10^5
- Spleen Neutrophils frequency ([4]; 5% PFHxS): 2.51 ± 0.34 %
- Spleen Neutrophils number ([4]; 5% PFHxS): 9.14 ± 1.54 x 10^5
